This is an account of results in ChEMBL document CHEMBL5214999, “Identification and Optimization of a Ligand-Efficient Benzoazepinone Bromodomain and Extra Terminal (BET) Family Acetyl-Lysine Mimetic into the Oral Candidate Quality Molecule I-BET432” (J Med Chem, 2022).

Data set [1] can be described thus: Oral bioavailability in Wistar Han rat at 3.1 mg/kg measured upto 24 hrs by LC-MS/MS analysis. In kind it is ADME, organism-based. To be noted: in vivo. Put shortly:
(§1)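 Male Wistar Han rats and beagle dogs were dosed iv as a 1 h infusion in DMSO with 10% (w/v) Kleptose HPB in saline (2%:98% or 5%:95% v/v). Oral doses were given in 1% (w/v) methylcellulose (400 cps) aqueous suspension. Oral values are means of n = 3 and iv values n = 1 unless otherwise noted.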

The nature of data set [2]: Lipophilicity, logD of compound at pH 7.4 by Chromatography. In kind it is physicochemical. To be noted: buffer.
Data set [3] can be described thus: Clearance in Wistar Han rat blood at 3.1 mg/kg, po or 1 mg/kg, iv measured upto 24 hrs by LC-MS/MS analysis. The class given is ADME, organism-based. To be noted: whole blood. Put shortly:
as §1

Data set [4] is described as follows: Unbound volume of distribution at steady state in Wistar Han rat at 3.1 mg/kg, po or 1 mg/kg, iv measured upto 24 hrs by LC-MS/MS analysis. In kind it is ADME, organism-based. To be noted: in vivo. The method, boiled down:
as §1

In data set [5] the target is T1, Bromodomain-containing protein 4 (Homo sapiens, UniProt O60885). In words: Inhibition of BRD4 BD2 (unknown origin) measured by TR-FRET assay. Background: In TR-FRET formats the signal depends on donor and acceptor labels being close together.
Data set [6] is described as follows: Solubility of the compound at pH 6.5 in fast state simulated intestinal fluid incubated for 16 hrs by HPLC analysis. To be noted: fasted state simulated intestinal fluid. The class given is physicochemical.
Data set [7] deals with T1, Bromodomain-containing protein 4. In words: Inhibition of BRD4 BD1 (unknown origin) measured by TR-FRET assay.
A short description of data set [8]: Unbound clearance in Wistar Han rat blood at 3.1 mg/kg, po or 1 mg/kg, iv measured upto 24 hrs by LC-MS/MS analysis. To be noted: in vivo. In kind it is ADME, organism-based. The method, boiled down:
as §1

A short description of data set [9]: Intrinsic clearance in dog hepatocytes incubated upto 45 mins by LC-MS/MS analysis. The class given is ADME, cell-based, Canis lupus familiaris, Hepatocyte. To be noted: 0.75 h.
Data set [10] can be described thus: Volume of distribution at steady state in Wistar Han rat at 3.1 mg/kg, po or 1 mg/kg, iv measured upto 24 hrs by LC-MS/MS analysis. The following applies: in vivo, read-out: Vdss. The class given is ADME, organism-based. Put shortly:
as §1

The nature of data set [11]: Half-life in Wistar Han rat at 3.1 mg/kg, po or 1 mg/kg, iv measured upto 24 hrs by LC-MS/MS analysis. The class given is ADME, organism-based. To be noted: in vivo. The method, boiled down:
as §1

Another data set addresses C-C motif chemokine 2 (Homo sapiens, UniProt P13500). In words: Inhibition of MCP-1 in LPS-stimulated human whole blood incubate for 24 hrs by immuno assay. The class given is tissue-based.
Data set [12] can be described thus: Intrinsic clearance in rat hepatocytes after 60 mins by LC-MS/MS analysis. The class given is ADME, cell-based, Hepatocyte. To be noted: 1 h.
A short description of data set [13]: Intrinsic clearance in human hepatocytes measured after 120 mins by LC-MS/MS analysis. To be noted: 2 h. The class given is ADME, cell-based, Hepatocyte.
A short description of data set [14]: Artificial membrane permeability of the compound. The class given is ADME. To be noted: PAMPA; read-out: permeability.
A short description of data set [15]: Volume of distribution at steady state in Beagle dog at 1.5 mg/kg, po or 0.4 mg/kg, iv measured upto 24 hrs by LC-MS/MS analysis. In kind it is ADME, organism-based, Canis lupus familiaris. The following applies: in vivo, read-out: Vdss. The method, boiled down: as §1
The nature of data set [16]: Half-life in Beagle dog at 1.5 mg/kg, po or 0.4 mg/kg, iv measured upto 24 hrs by LC-MS/MS analysis. The class given is ADME, organism-based, Canis lupus familiaris. The following applies: in vivo. Put shortly: as §1
Data set [17] is described as follows: Clearance in Beagle dog blood at 1.5 mg/kg, po or 0.4 mg/kg, iv measured upto 24 hrs by LC-MS/MS analysis. The following applies: whole blood. In kind it is ADME, organism-based, Canis lupus familiaris. Put shortly:
as §1

A short description of data set [18]: Unbound clearance in Beagle dog blood at 1.5 mg/kg, po or 0.4 mg/kg, iv measured upto 24 hrs by LC-MS/MS analysis. The following applies: in vivo. The class given is ADME, organism-based, Canis lupus familiaris. Put shortly:
as §1

The nature of data set [19]: Oral bioavailability in Beagle dog at 1.5 mg/kg measured upto 24 hrs by LC-MS/MS analysis. The class given is ADME, organism-based, Canis lupus familiaris. To be noted: in vivo. Put shortly:
as §1

Data set [20] in a line: Unbound volume of distribution at steady state in Beagle dog at 1.5 mg/kg, po or 0.4 mg/kg, iv measured upto 24 hrs by LC-MS/MS analysis. The following applies: in vivo. The class given is ADME, organism-based, Canis lupus familiaris. Put shortly:
as §1

Data set [21] can be described thus: Unbound fraction in Beagle dog at 1.5 mg/kg, po or 0.4 mg/kg, iv measured upto 24 hrs by LC-MS/MS analysis. The class given is ADME, organism-based, Canis lupus familiaris. To be noted: in vivo.
The nature of data set [22]: Unbound fraction in Wistar Han rat at 3.1 mg/kg, po or 1 mg/kg, iv measured upto 24 hrs by LC-MS/MS analysis. In kind it is ADME, organism-based. To be noted: in vivo.
Data set [23] can be described thus: Solubility of the compound in saline by CLND method. In kind it is physicochemical.
Data set [24] can be described thus: Half-life in Wistar Han rat at 2.9 mg/kg, po or 2.1 mg/kg, iv measured upto 24 hrs by LC-MS/MS analysis. The class given is ADME, organism-based. To be noted: in vivo. Put shortly: as §1
A short description of data set [25]: Volume of distribution at steady state in Wistar Han rat at 2.9 mg/kg, po or 2.1 mg/kg, iv measured upto 24 hrs by LC-MS/MS analysis. In kind it is ADME, organism-based. The following applies: in vivo, read-out: Vdss. The method, boiled down:
as §1

The nature of data set [26]: Oral bioavailability in Wistar Han rat at 2.9 mg/kg measured upto 24 hrs by LC-MS/MS analysis. The class given is ADME, organism-based. To be noted: in vivo. The method, boiled down: as §1
A short description of data set [27]: Clearance in Wistar Han rat blood at 2.9 mg/kg, po or 2.1 mg/kg, iv measured upto 24 hrs by LC-MS/MS analysis. In kind it is ADME, organism-based. To be noted: whole blood. The method, boiled down:
as §1

Data set [28] deals with Voltage-gated inwardly rectifying potassium channel KCNH2 (Homo sapiens, UniProt Q12809). In words: Inhibition of hERG. In kind it is toxicity. (Block of hERG is tested as a sign of cardiac risk.)
Sequence of Voltage-gated inwardly rectifying potassium channel KCNH2 (Q12809 whole entry): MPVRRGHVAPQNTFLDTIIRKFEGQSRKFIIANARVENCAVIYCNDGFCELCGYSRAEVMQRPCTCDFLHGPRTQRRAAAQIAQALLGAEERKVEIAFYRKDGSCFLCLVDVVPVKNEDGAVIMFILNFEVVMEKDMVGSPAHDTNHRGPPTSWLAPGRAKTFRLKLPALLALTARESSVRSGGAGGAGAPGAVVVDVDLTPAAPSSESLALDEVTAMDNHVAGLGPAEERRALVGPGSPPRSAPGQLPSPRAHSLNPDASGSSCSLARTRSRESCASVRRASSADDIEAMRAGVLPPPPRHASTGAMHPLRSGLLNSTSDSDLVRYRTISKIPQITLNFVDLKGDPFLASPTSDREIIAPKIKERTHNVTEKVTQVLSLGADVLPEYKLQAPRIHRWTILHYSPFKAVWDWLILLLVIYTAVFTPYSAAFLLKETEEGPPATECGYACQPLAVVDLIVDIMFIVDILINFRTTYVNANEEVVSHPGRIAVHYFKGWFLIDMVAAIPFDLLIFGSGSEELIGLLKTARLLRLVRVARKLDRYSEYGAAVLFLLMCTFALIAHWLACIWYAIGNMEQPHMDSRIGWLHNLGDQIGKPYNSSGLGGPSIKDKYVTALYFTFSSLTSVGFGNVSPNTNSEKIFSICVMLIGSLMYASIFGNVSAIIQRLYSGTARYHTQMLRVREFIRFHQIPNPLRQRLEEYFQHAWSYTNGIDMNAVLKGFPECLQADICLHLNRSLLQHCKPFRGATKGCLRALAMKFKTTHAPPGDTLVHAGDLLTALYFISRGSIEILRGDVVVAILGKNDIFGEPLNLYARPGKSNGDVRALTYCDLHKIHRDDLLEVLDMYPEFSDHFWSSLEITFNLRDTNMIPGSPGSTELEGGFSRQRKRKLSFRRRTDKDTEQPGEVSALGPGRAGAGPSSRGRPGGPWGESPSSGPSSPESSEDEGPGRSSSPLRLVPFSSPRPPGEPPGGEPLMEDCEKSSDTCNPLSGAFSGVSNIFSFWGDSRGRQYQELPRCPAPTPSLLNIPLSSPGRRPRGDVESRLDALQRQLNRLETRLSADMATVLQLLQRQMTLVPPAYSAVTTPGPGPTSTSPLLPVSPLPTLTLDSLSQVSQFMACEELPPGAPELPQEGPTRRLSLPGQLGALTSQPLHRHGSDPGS
In the next data set the target is Cytochrome P450 3A4 (Homo sapiens, UniProt P08684). In words: Inhibition of CYP3A4 (unknown origin). In kind it is ADME.
Sequence of Cytochrome P450 3A4 (P08684 whole entry): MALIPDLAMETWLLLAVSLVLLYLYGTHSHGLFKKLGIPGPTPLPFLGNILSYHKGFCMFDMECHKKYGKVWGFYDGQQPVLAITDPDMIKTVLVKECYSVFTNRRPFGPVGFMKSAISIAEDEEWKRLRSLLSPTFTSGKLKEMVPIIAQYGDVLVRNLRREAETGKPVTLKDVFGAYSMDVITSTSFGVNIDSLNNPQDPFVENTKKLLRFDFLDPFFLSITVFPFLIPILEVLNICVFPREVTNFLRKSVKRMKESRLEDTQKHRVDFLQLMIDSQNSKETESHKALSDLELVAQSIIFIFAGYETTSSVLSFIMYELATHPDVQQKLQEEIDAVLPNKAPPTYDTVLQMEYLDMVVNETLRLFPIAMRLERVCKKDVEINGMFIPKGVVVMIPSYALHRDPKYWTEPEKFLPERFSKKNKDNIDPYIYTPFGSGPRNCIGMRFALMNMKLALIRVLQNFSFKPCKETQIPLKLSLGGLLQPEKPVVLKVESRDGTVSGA

Molecules are shown by their SMILES. In brackets after ≈: the same amount, converted by molar mass.

Sequence of C-C motif chemokine 2 (P13500 whole entry): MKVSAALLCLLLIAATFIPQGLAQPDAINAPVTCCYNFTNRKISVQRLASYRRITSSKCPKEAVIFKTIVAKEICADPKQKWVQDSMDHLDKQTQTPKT

In general, bioavailability refers to dose-corrected exposure relative to a reference, in per cent. The term chromatographic logD denotes lipophilicity estimated from chromatographic retention. A low value points to a more hydrophilic compound. For orientation: IC50 means the point on the concentration scale where inhibition reaches its midpoint. Low values mean inhibition by little substance, high ones a need for much substance. What is called solubility is how much of the substance goes into solution per volume. A lower solubility goes with little dissolved substance. For orientation: half-life means the time needed for the level to fall by half in the phase considered. Low values mean fast loss, high ones slow loss. `C[C@H]1C(=O)N(C)C=C(c2cn[nH]c2)c2cc([C@H](O)CO)ccc21` registered a bioavailability in data set [1] of 19%. Moreover, the chromatographic logD in data set [2] was 0.8. In data set [3], this compound had a clearance of 43 mL/min/kg. Also, the Vduss in data set [4] was found to be 1.8 L/kg. The values for the IC50 (in data set [5]; in [7]; against C-C motif chemokine 2) were 25.1 nM, 15.8 nM and 39.8 nM, respectively. This compound registered a solubility at 16 h in data set [6] of over 1000 µg/mL. The CL free in data set [8] is 75 mL/min/kg. Besides, the CLH in data set [9] was under 0.65 mL/min/g; in data set [12], under 0.8 mL/min/g; in [13] it was 0.52 mL/min/g. For the same compound, the Vd in [10] was 1 L/kg. This compound also had a half-life in data set [11] of 24.6 min. The Papp in [14] turned out to be 0.8 ×10⁻⁶ cm/s.

In the case of `C[C@H]1C(=O)N(C)C=C(c2cnn(C)c2)c2cc([C@H](O)CO)ccc21`, the Vd in data set [15] came to 1.7 L/kg; in data set [10], 1.1 L/kg. Moreover, the bioavailability was determined as 66% in data set [1] and 39% in data set [19]. In addition, the chromatographic logD in data set [2] came to 1.3. For the same compound, the clearance in [3] was 19 mL/min/kg; in data set [17], 45 mL/min/kg. Moreover, the half-life in data set [16] was 30 min; in data set [11], 58.2 min. Also, the Vduss in data set [4] was 1.8 L/kg; in [20], 3.3 L/kg. In addition, the 50% inhibitory concentration (IC50) is 31.6 nM in [5], 31.6 nM in [7] and 39.8 nM against C-C motif chemokine 2. This compound also yielded a solubility at 16 h in [6] of over 1000 µg/mL. The CL free in data set [8] amounted to 31 mL/min/kg; in data set [18], 87 mL/min/kg. Also, the CLH is 1.12 mL/min/g in data set [9], under 0.8 mL/min/g in data set [12] and under 0.45 mL/min/g in data set [13]. Further, the figures for the Fu in data set [21] and in [22] were 0.52 and 0.61, respectively. Besides, in data set [14], the Papp turned out to be 3.1 ×10⁻⁶ cm/s.

For orientation: solubility (kinetic) means solubility judged after dilution from a stock solution rather than from solid. For the compound `CCOc1ccc2c(c1)C(c1cnn(C)c1)=CN(C)C(=O)[C@@H]2C`, the chromatographic logD in data set [2] amounted to 4.1. The IC50 in data set [5] is 7.94 nM; in data set [7], 10 nM; against C-C motif chemokine 2, 20 nM. In addition, the values for the CLH in data set [9], in [12] and in [13] were under 0.65 mL/min/g, 72.36 mL/min/g and 9.14 mL/min/g, respectively. In data set [23], the solubility (kinetic) is 143 µg/mL (≈ 459 µM). In data set [14], the Papp was 57 ×10⁻⁶ cm/s.

As to `C[C@H]1C(=O)N(C)C=C(c2cn[nH]c2)c2cc([C@@H](O)CO)ccc21`, the chromatographic logD in data set [2] is 0.9. The half-life in data set [24] was 45.6 min. For the same compound, the IC50 was 39.8 nM in data set [5], 25.1 nM in data set [7] and 31.6 nM against C-C motif chemokine 2. Besides, the solubility at 16 h in [6] is 417 µg/mL (≈ 1330 µM). Further, the Vd in data set [25] is 1.5 L/kg. The same compound registered a bioavailability in data set [26] of 13%. This compound displayed a clearance in data set [27] of 37 mL/min/kg. Also, the CLH in data set [12] was under 0.8 mL/min/g; in data set [13] it was under 0.45 mL/min/g. Besides, the Papp in [14] worked out at 0.7 ×10⁻⁶ cm/s.

In the case of `COc1cc2c(cc1OC)[C@@H](C)C(=O)N(C)C=C2`, the chromatographic logD in [2] is 3.4. Besides, the IC50 was over 50100 nM in [28], 631 nM in data set [5], 158 nM in data set [7] and over 39800 nM at Cytochrome P450 3A4. Further, the solubility at 16 h in data set [6] is over 1000 µg/mL. For the same compound, the CLH is 2.64 mL/min/g in data set [9], 6.35 mL/min/g in data set [12] and under 0.45 mL/min/g in data set [13]. Besides, the solubility (kinetic) in data set [23] was at least 139 µg/mL. For the same compound, in [14], the Papp is 89 ×10⁻⁶ cm/s.
